Reference: ChEMBL document CHEMBL2010749, “Cytotoxic phloroglucinols from the leaves of Myrtus communis” (J Nat Prod, 2012)
Converted amounts (≈) assume the structure as drawn.

Experiments:
DU-145 = test: Cytotoxicity against human DU145 cells after 96 hrs; assay type: functional, cell-based; settings: DU-145, 96 h
MT4 = test: Cytotoxicity against human MT4 cells after 96 hrs; assay type: functional, cell-based; settings: MT4, 96 h
HepG2 = test: Cytotoxicity against human HepG2 cells after 96 hrs; assay type: functional, cell-based; settings: HepG2, 96 h
Staphylococcus aureus = test: Antibacterial activity against Staphylococcus aureus ATCC 25923 after 20 hrs by doubling dilution method; assay type: functional; settings: ATCC 25923, 20 h
Method in brief: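 Broth doubling-dilution in 96-well format: overnight nutrient-broth cultures (37 °C) adjusted to about 10^5 cells/mL; compound stocks in EtOH diluted 2-fold across wells in culture suspension. After 20 h at 37 °C in moist atmosphere, thiazolyl blue tetrazolium added, 4 h further incubation; living bacteria seen as violet turbid wells; MIC read as lowest inhibitory concentration.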

[1] = Selectivity ratio of IC50 for human CRL7065 to MIC for Staphylococcus aureus ATCC 25923; assay type: functional

`COc1cc([C@@H]2c3cc4c(cc3[C@@H](O[C@@H]3O[C@@H]5CO[C@@H](C)O[C@H]5[C@H](O)[C@H]3O)[C@H]3COC(=O)[C@H]23)OCO4)cc(OC)c1O` [ETOPOSIDE] showed an IC50 (DU-145) of 3 µM, an IC50 (MT4) of 0.09 µM and an IC50 (HepG2) of 4 µM.

In the case of `CC(C)[C@@H]1C[C@@]2(CC[C@]3(C(C)C)C[C@H]23)OC2=C1C(=O)C(C)(C)C(=O)C2(C)C` (relative stereo), the IC50 (MT4) is reported as 41.4 µM and the MIC (Staphylococcus aureus) is reported as > 560 µM.

`O=C(N[C@H](CO)[C@H](O)c1ccc([N+](=O)[O-])cc1)C(Cl)Cl` [CHLORAMPHENICOL] gave an MIC (Staphylococcus aureus) of 4 µM (≈ 1.29 µg/mL).

Molecule `CC(C)C(=O)c1c(O)c([C@H](C2=C(O)C(C)(C)C(=O)C(C)(C)C2=O)C(C)C)c2c3c1OC(C)(C)C[C@H]3[C@H]1C(C)(C)C(=O)C(C)(C)[C@@]1(O)O2` (relative stereo) has an IC50 (DU-145) of 3 µM, an IC50 (MT4) of 2.1 µM and a Ratio [1] of 35. It also gave an IC50 (HepG2) of 4 µM and an MIC (Staphylococcus aureus) of 0.38 µM (≈ 0.248 µg/mL).

Work on `CC[C@@]1(O)C(=O)OCc2c1cc1n(c2=O)Cc2cc3ccccc3nc2-1` [CAMPTOTHECIN] yielded an IC50 (DU-145) of 0.015 µM and an IC50 (HepG2) of 0.02 µM.

With `CC(C)C(=O)c1c(O)c([C@H](C2=C(O)C(C)(C)C(=O)C(C)(C)C2=O)C(C)C)c(O)c([C@H](C2=C(O)C(C)(C)C(=O)C(C)(C)C2=O)C(C)C)c1O` [MYRTUCOMMULONE A] the IC50 (DU-145) was 5 µM, the IC50 (MT4) was 4.7 µM and the IC50 (HepG2) was 6 µM. The MIC (Staphylococcus aureus) was 2.2 µM (≈ 1.47 µg/mL).

For `C=C1CC[C@]2(C)OC3=C(C(=O)C(C)(C)C(=O)C3(C)C)[C@@H](C(C)C)[C@@H]2[C@H]1C1CCCC1(C)C` (relative stereo), the IC50 (MT4) was > 100 µM and the MIC (Staphylococcus aureus) was > 560 µM.
